Key:
TERT-RPE1 = experiment: Compound was tested for growth inhibition against human h-TERTRPE1 cell lines; type: functional, cell-based; details: Homo sapiens, RPE-1
Method in brief: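 The noncancerous hTERT-immortalized epithelial line h-TERT-RPE1 was grown in DMEM/F-12 with 2 g/L NaHCO3 and 10% FCS (37 °C, 5% CO2) and seeded at 1000 cells/well. Substance was added 24 h later at five geometric dilutions for 96 h continuously. The read-out was crystal violet staining after glutaraldehyde fixation, OD 570 nm, with IC50 from dose–response.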

KYSE-70 cell line [1] = experiment: Cytotoxic activity against human KYSE-70 cell line at 20 uM expressed as percent growth value; type: functional
Method in brief: (§1)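 Cells in RPMI-1640 with 10% FCS were seeded (1000 cells/well; KYSE-510 500, LCLC-103H 250), then exposed 24 h later for 96 h. Read-out was crystal violet staining of glutaraldehyde-fixed cells at OD 570 nm. Growth (%) = (OD treated − OD at drug addition)/(OD control − OD at drug addition) × 100.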

LCLC-103H cell line = experiment: Growth inhibition against human LCLC-103H cell lines; type: functional, cell-based; details: Homo sapiens, LCLC-103H
Method in brief: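 LCLC-103H cells were grown in RPMI-1640 with 2 g/L NaHCO3 and 10% FCS (5% CO2, 37 °C) and plated at 250 cells/well. After 24 h, five geometric dilutions were applied continuously for 96 h. Fixation was with glutaraldehyde, followed by crystal violet staining and OD at 570 nm. IC50 came from the dose–response curves.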

RT-4 = experiment: Growth inhibition against human RT-4 cell lines; type: functional, cell-based; details: Homo sapiens, RT-4
Method in brief: (§2)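 Cells were grown in RPMI-1640 with 2 g/L NaHCO3 and 10% FCS at 37 °C in 5% CO2, seeded at 1000 cells/well, and dosed 24 h later at five geometric dilutions for 96 h of continuous exposure. Cells were then glutaraldehyde-fixed and stained with crystal violet, with OD read at 570 nm. IC50 was taken from the dose–response data.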

SISO [2] = experiment: Cytotoxic activity against human SISO cell line at 20 uM; type: functional; method in brief: as §1
5637 [3] = experiment: Growth inhibition against human 5637 cell lines; type: functional, cell-based; details: Homo sapiens; method in brief: as §2
5637 [4] = experiment: Cytotoxic activity against human 5637 cell line at 20 uM expressed as percent growth value; type: functional; method in brief: as §1
DAN-G = experiment: Growth inhibition against human DAN-G cell lines; type: functional, cell-based; details: Homo sapiens, DAN-G; method in brief: as §2
KYSE-70 cell line [5] = experiment: Growth inhibition against human KYSE-70 cell lines; type: functional, cell-based; details: Homo sapiens, KYSE-70; method in brief: as §2
MCF7 = experiment: Growth inhibition against human MCF-7 cell lines; type: functional, cell-based; details: Homo sapiens, MCF7
Method in brief: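 MCF-7 was cultured in RPMI-1640 with 2 g/L NaHCO3, 10% FCS, 1 mM pyruvate, MEM salts and amino acids. Plating was 1000 cells/well, then after 24 h, 96 h of continuous exposure at five geometric dilutions. Crystal violet staining of glutaraldehyde-fixed cells was read at 570 nm, and IC50 was derived from the dose–response data.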

SISO [6] = experiment: Growth inhibition against human SISO cell lines; type: functional, cell-based; details: Homo sapiens, SISO; method in brief: as §2

| SMILES | IC50 (TERT-RPE1) [µM] | Activity (KYSE-70 cell line [1]) | IC50 (LCLC-103H cell line) [µM] | IC50 (RT-4) [µM] | Activity (SISO [2]) | IC50 5637 [3] [µM] | Activity 5637 [4] | IC50 (DAN-G) [µM] | IC50 (KYSE-70 cell line [5]) [µM] | IC50 (MCF7) [µM] | IC50 (SISO [6]) [µM] |
| --- | --- | --- | --- | --- | --- | --- | --- | --- | --- | --- | --- |
| O=[N+]([O-])c1ccc(/C=C/c2nc3ccccc3[nH]2)s1 | 0.21 | 0.7 | 0.56 | 0.89 | -1.8 | 0.27 | 0 | – | – | – | – |
| N#C/C(=C\c1cccc([N+](=O)[O-])c1)c1nc2ccccc2[nH]1 | – | 55.4 | 1.13 | 7.68 | 54.2 | 15.2 | 14.4 | 15.8 | 22.5 | 16.4 | 30.9 |
| N#C/C(=C\c1cccs1)c1nc2ccccc2[nH]1 | – | 30.8 | 2.5 | 14.6 | 82.4 | 17.8 | 49.3 | 15 | 8.78 | 11.2 | 25.9 |
| C/C(=C\c1ccc([N+](=O)[O-])s1)c1nc2ccccc2[nH]1 | – | 2.4 | 0.44 | 4.67 | -1.3 | 3.65 | 0.5 | 3.73 | 5.11 | 2.97 | 3.28 |
